From ChEMBL document CHEMBL1127834, “Naphthalenic lignan lactones as selective, nonredox 5-lipoxygenase inhibitors. Synthesis and biological activity of (methoxyalkyl)thiazole and methoxytetrahydropyran hybrids” (J Med Chem, 1994) come the findings set out here.

pIC50: −log10 of the molar value. Where only a bound is given, the exact number is not on record here.

Data set [1] can be described thus: Cmax value of compound was determined after 1 hr. Type of data set: ADME, organism-based. The note with it: in vivo. The gist of the method:
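Male Sprague-Dawley rats (2), starved overnight, dosed orally at 50 mg/kg as a solution in 0.5% methocel. Jugular vein blood sampled at 0, 0.5, 1, 2, 4, 6 and 8 h. Plasma proteins precipitated with an equal volume of acetonitrile. Supernatant analysed by reversed-phase HPLC for the lactone.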

For data set [2], the species on record is Homo sapiens. As to the kind of experiment: In vitro inhibition of LTB4 formation in human peripheral blood polymorphonuclear leukocytes (HPMN). Type of data set: functional.
Data set [3] is filed under the species Homo sapiens. As to the kind of experiment: In vitro inhibition of LTB4 formation in human whole blood(HWB). Type of data set: functional.
Data set [4] has as its target T1, Polyunsaturated fatty acid 5-lipoxygenase (Homo sapiens, UniProt P09917).
T1 sequence (P09917 whole entry): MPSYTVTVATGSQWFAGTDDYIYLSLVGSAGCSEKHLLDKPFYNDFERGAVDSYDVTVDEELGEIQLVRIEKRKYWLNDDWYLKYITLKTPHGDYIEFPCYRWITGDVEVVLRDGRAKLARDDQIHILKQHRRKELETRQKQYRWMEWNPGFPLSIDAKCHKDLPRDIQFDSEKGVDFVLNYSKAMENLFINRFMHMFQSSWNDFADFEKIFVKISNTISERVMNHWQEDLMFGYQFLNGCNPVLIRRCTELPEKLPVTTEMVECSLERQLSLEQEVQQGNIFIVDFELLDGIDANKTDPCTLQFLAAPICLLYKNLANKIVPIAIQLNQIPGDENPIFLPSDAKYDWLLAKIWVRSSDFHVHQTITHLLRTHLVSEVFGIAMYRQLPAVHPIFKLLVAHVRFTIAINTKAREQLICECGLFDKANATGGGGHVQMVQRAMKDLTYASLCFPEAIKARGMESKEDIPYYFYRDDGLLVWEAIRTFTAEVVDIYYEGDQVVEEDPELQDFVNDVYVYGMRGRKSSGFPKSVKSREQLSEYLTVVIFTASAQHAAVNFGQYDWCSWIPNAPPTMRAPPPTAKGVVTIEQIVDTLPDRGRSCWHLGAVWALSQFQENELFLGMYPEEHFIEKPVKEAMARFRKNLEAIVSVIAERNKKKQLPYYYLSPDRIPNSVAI
Put plainly: In vitro potency against human 5-Lipoxygenase. The gist of the method: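 Soluble cell-free fraction of Sf9 cells expressing recombinant human 5-LO (10 μg protein/mL). Conjugated diene formation followed at A234. Inhibitors added from 500-fold DMSO stocks.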

Data set [5] relates to Monkey. Put plainly: Inhibition of antigen-induced bronchoconstriction in allergic squirrel monkeys at 0.3 mg/kg. The note with it: in Saimiri. Type of data set: functional. A digest of the protocol: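 Allergic squirrel monkeys dosed orally at 0.3 mg/kg 4 h before aerosol challenge with Ascaris antigen. Read-outs were the increase in airway resistance (RL) and the decrease in dynamic compliance (Cdyn).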

Data set [6] is filed under the species Rattus norvegicus. Put plainly: Dose-dependent inhibition of LTB4 by the compound after 3h of oral pretreatment in rat pleural. Format: functional.
The species entered for data set [7] is Rattus norvegicus. Put plainly: Dose-dependent inhibition of LTB4 by the compound after 2 hr of oral pretreatment in rat pleural. Type of data set: functional.

`COC1(c2cccc(COc3ccc4c(-c5ccccc5)c5c(cc4c3)C(=O)OC5)c2)CCOCC1` had a Cmax in data set [1] of 4 µM. For the same molecule, the pIC50 in data set [2] is 8.82; in data set [3], 7.30.

Turning to `COC1(c2cccc(COc3ccc4ccccc4c3)c2)CCOCC1`, the figures for the pIC50 in data set [4], in data set [2] and in data set [3] were 6.00, 7.26 and 5.82, respectively.

As for `COC1(c2cccc(OCc3ccc4c(-c5ccccc5)c5c(cc4c3)C(=O)OC5)c2)CCOCC1`, the pIC50 was 7.70 in data set [4], 9.05 in data set [2] and 7.30 in data set [3].

Regarding `CCC(OC)(c1cccc(OCc2ccc3c(-c4ccccc4)c4c(cc3c2)C(=O)OC4)c1)c1nccs1` (configuration not stated), the pIC50 was 7.30 in data set [4], 8.66 in data set [2] and 6.15 in data set [3].

Consider `CCC(OC)(c1cccc(COc2ccc3ccccc3c2)c1)c1nccs1` (configuration not stated), for which the pIC50 in data set [2] is 7.96; in data set [3], less than 5.52.

In turn, `COC1(c2cccc(COc3ccc4c(-c5ccccc5)c(CO)c(C(=O)[O-])cc4c3)c2)CCOCC1.[Na+]` registered an inhibition in vivo at 0.3 mg/kg in data set [5] of 95%. Besides, the ED50 in data set [6] turned out to be 0.6 mg/kg.

Take `CCC(OC)(c1cccc(COc2ccc3c(-c4ccccc4)c4c(cc3c2)C(=O)OC4)c1)c1nccs1` (configuration not stated): the pIC50 was 6.80 in data set [4], 8.32 in data set [2] and 5.85 in data set [3].

In the case of `COC1(c2cccc(OCc3ccc4ccccc4c3)c2)CCOCC1`, the pIC50 in data set [4] is 8.00; in data set [2], 8.92; in data set [3] it was 7.22.

In data set [4], `CC(C)(C)Sc1c(CC(C)(C)C(=O)O)n(Cc2ccc(Cl)cc2)c2ccc(OCc3ccc4ccccc4n3)cc12` [QUIFLAPON] showed a pIC50 of 5.30. The 50% effective dose (ED50) in data set [7] was 0.5 mg/kg.

For `CC(c1cc2ccccc2s1)N(O)C(N)=O` (configuration not stated) [ZILEUTON], the pIC50 in data set [3] is 5.70.

`CCC(OC)(c1cccc(OCc2ccc3ccccc3c2)c1)c1nccs1` (configuration not stated) [ZM-211965]: the results for the pIC50 in data set [2] and in data set [3] were 8.36 and 6.15, respectively.

By Cmax is commonly meant the maximum level reached in the sampled fluid or tissue. A word on the pIC50: it is the IC50 on a negative log10 scale, so that one unit is a factor of ten. For orientation: inhibition in vivo means the drop in the measured response relative to a control, in per cent. What is called ED50 is the midpoint of the dose-response relation.
